Source: PubChem BioAssay (Johns Hopkins Ion Channel Center)
Sampled rows, rich in hits. Any-hit rate of the full collection: about 3.5%.
RGS4 block – RGS4 inhibitors, primary screen, cell-based, HEK293 M3R inducible RGS4, calcium flux; Regulator of G-protein signaling 4 (Homo sapiens), P49798; Fluo-4 calcium flux; active compounds read high; triggered by carbachol at its EC20; B-score at 10 µM; 0.45% of 310,000 active; AID 463165, 2010;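 active means B-score, a plate-corrected calcium signal, over three deviations above library mean, with baseline fluorescence within five deviations of library mean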;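 further: RGS4 expression induced by doxycycline in cells with stable M3 receptor; B-score is computed from the integrated fluorescence ratio over baseline after carbachol; higher B-score means a larger calcium signal and so more RGS4 inhibition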
Target sequence (P49798 whole entry, looked up): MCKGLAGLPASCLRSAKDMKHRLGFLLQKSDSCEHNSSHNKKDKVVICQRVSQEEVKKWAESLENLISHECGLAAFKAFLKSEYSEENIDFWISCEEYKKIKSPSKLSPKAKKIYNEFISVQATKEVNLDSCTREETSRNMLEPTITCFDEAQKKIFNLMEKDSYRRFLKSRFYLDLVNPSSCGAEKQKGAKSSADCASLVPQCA
MrgX1 antag – antagonists of human MrgX1 receptor, primary screen, HEK293 cells, Fluo-4 calcium flux; Mas-related G-protein coupled receptor member X1 (Homo sapiens), Q96LB2; BAM8-22 antagonism; active compounds read low; B-score at 10 µM; 1.3% of 310,000 active; AID 588676, 2011;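 active means calcium-response B-score plate-corrected more than 3 library SD below zero, starting fluorescence within 5 deviations, no agonist response on first addition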;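 further: peak minus trough fluorescence over baseline after final BAM8-22 challenge near maximal dose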
Target sequence (Q96LB2 whole entry, looked up): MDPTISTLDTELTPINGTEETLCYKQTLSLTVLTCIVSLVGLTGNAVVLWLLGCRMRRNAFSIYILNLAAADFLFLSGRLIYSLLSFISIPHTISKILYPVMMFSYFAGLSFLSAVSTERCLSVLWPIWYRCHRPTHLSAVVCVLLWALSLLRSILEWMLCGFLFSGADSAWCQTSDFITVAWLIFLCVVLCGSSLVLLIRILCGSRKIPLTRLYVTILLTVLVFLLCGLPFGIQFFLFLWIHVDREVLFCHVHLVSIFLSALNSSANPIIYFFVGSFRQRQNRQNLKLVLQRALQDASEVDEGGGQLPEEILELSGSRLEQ
MrgX1 agonist – agonists of human MrgX1 receptor, primary screen, HEK293 cells, Fluo-4 calcium flux; Fluo-4 calcium fluorescence, agonist mode; active compounds read high; B-score at 10 µM; 0.44% of 310,000 active;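 active means calcium response B-score plate-corrected fluorescence ratio at least 3 library SD, with starting fluorescence B-score inside 5 SD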
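Material: MrgX1-expressing HEK293 cells / Dosing: compound as first of three additions / Incubation: overnight seeding, then 1 h dark dye loading / Signal: Fluo-4 NW calcium fluorescence / Evaluation: B-scored fluorescence response ratio / Benchmarks: positive and negative control wells on each plate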
MrgX1 PAM – positive allosteric modulators of MrgX1, primary screen, HEK293 cells, Fluo-4 calcium flux; FDSS; active compounds read high; B-score at 10 µM; 0.63% of 310,000 active; AID 588675, 2011;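 active means plate-corrected calcium response at least 3 library SD above typical, normal starting fluorescence, not activating the receptor alone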;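 further: compound read alongside a low EC10 to EC30 dose of BAM8-22 agonist; peak minus trough fluorescence over baseline measured at the second addition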
RGS4 act – RGS4 potentiators or activators, primary screen, cell-based, HEK293 M3R inducible RGS4, calcium flux; carbachol calcium flux Fluo4; active compounds read low; B-score at 10 µM; 0.92% of 310,000 active;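 active means B-score of the integrated calcium signal more than 4 SD below the library mean, with starting fluorescence not abnormally high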;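 further: negative B-score means reduced calcium response which marks RGS4 activation or potentiation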
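test system = HEK293 cells with stable M3R and inducible RGS4 | schedule = recording 10 s baseline at 1 Hz, 100 s post-agonist | technique = Fluo4-AM (2 µM) calcium-flux fluorescence, kinetic read | measure = Agonist-evoked peak-minus-minimum fluorescence over baseline, integrated ratio, B score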
MrgX1 ag confirm – MrgX1 receptor agonists, duplicate retest, confirmation, HEK293 cells, Fluo-4 calcium flux. shares compounds with MrgX1 agonist. 78% of 600 active. activation, % at 10 µM. Fluo-4 calcium fluorescence, FDSS;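 active means calcium signal rise, corrected for plate position, at least 3 library SD high, with starting brightness within 5 such deviations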
HEK293 Ca flux – nonspecific calcium signal in parental HEK293, confirmation, counter-screen for MrgX1 antagonist project, parental HEK293 cells, Fluo-4 calcium flux; shares compounds with MrgX1 antag; Fluo-4 calcium fluorescence, FDSS; fluorescence ratio F(max-min)/F0 at 10 µM; 2% of 4,000 active;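 active means duplicate-averaged calcium fluorescence ratio at least three times the standard deviation of buffer wells, a nonspecific response in parental cells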
HEK293 Ca counter – calcium response in parental HEK293 cells, primary screen, counter-screen for MrgX1 allosteric activator project, cell-based, Fluo-4 calcium flux, duplicate. Fluo-4 fluorescence ratio; active compounds read high. AID 624114, 2012. shares compounds with MrgX1 antag. 0.4% of 4,000 active. fluorescence ratio F(max-min)/F0 at 10 µM;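 active means calcium fluorescence ratio, averaged over duplicates, at least 3 SD of the buffer-well ratio, meaning a nonspecific response in receptor-free cells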;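 further: untransfected parental HEK293 lacking MrgX1 used as counterscreen for MrgX1 allosteric activators; fluorescence change taken during the second addition on a kinetic imager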
HEK293 Ca cntr2 – calcium response in parental HEK293 cells, primary screen, counter-screen for MrgX1 agonist project, cell-based, Fluo-4 calcium flux, duplicate, agonist mode; Fluo-4 calcium fluorescence (FDSS); active compounds read high; shares compounds with MrgX1 antag; AID 624115, 2012; 8.7% of 4,000 active; fluorescence ratio F(max-min)/F0 at 10 µM;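 active means calcium fluorescence ratio at least three times the spread of buffer wells, meaning a non-specific response in parental cells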
Each line names hits and unclear results; the compound was inactive in the other large screens (follow-up assays come after a bar, where shown).

Cc1nn(-c2cccc(Cl)c2)c2nc(-c3ccco3)cc(C(=O)O)c12	none
CCc1nc(N2CCOCC2)c(C#N)c2c1CCCC2	none
CSc1ccccc1N=CC1=C(O)CC(C)(C)CC1=O	none
Cc1ccccc1-n1c(CSC(=N)N)nc2ccccc2c1=O	MrgX1 agonist 43 | MrgX1 ag confirm 221% | HEK293 Ca flux inactive | HEK293 Ca counter inactive | HEK293 Ca cntr2 inactive
O=S(=O)(c1ccccc1)N1N=C(c2ccc(Br)cc2)CC1c1ccco1 (stereo not given)	none
O=c1[nH]c(=O)n(Cc2ccccc2)c2c1C(C(F)(F)F)(C(F)(F)F)N=C(c1ccco1)N2	MrgX1 agonist 41 | MrgX1 ag confirm 223% | HEK293 Ca flux inactive | HEK293 Ca counter inactive | HEK293 Ca cntr2 58
CCCc1[nH]n(-c2nc3ccccc3s2)c(=O)c1C=NCC(C)C	MrgX1 agonist 29 | MrgX1 ag confirm 227% | HEK293 Ca flux inactive | HEK293 Ca counter inactive | HEK293 Ca cntr2 59
Cc1ccc(C)c(N(CC(=O)NCCc2ccccc2)C(=O)CCC(=O)Nc2ccccn2)c1	none
C[n+]1c(/C=C/c2ccc(O)cc2)ccc2ccccc21	none
O=C(O)c1ccccc1CSc1nnc2c(n1)[nH]c1ccccc12	none
COc1cc(/C=C/C(=O)N2CCN(c3n[nH]c(=O)[nH]c3=O)CC2)cc(OC)c1OC	none
COc1cccc(-c2nnc(SCC(=O)Nc3cc(C)ccc3OC)n2N)c1	none
O=C(c1ccsc1)N1CCCC(N2CCOCC2)C1 (stereo not given)	none
COc1ccc(C)cc1S(=O)(=O)N(C)CC(=O)NCc1ccncc1	none
CSc1nnc(C)c(/C=C/Nc2ccc(F)cc2)n1	MrgX1 agonist 30 | MrgX1 ag confirm 152% | HEK293 Ca flux inactive | HEK293 Ca counter inactive | HEK293 Ca cntr2 inactive
CN1CCN(C(=O)CSc2nc(-c3ccncc3)ccc2C#N)CC1	MrgX1 agonist 35 | MrgX1 ag confirm 158% | HEK293 Ca flux inactive | HEK293 Ca counter inactive | HEK293 Ca cntr2 inactive
COc1ccnc(CSC(N)=Nc2ccc(F)cc2)c1	MrgX1 agonist 75 | MrgX1 ag confirm 383% | HEK293 Ca flux inactive | HEK293 Ca counter inactive | HEK293 Ca cntr2 75
COc1cccc(OC)c1C(=O)NC(=S)NCc1cccnc1	none
Cc1ccc(-c2ccc(CCC(=O)O)n2-c2cccc(O)c2)cc1	MrgX1 agonist 28 | MrgX1 ag confirm 135% | HEK293 Ca flux inactive | HEK293 Ca counter inactive | HEK293 Ca cntr2 inactive
CCc1nc(N)nc(N)c1-c1ccc(Cl)cc1	MrgX1 agonist 28 | MrgX1 ag confirm inactive | HEK293 Ca flux inactive | HEK293 Ca counter inactive | HEK293 Ca cntr2 inactive
COc1ccc(-n2c(O)c(/C=N/NS(=O)(=O)c3cc(C)ccc3C)c3ccccc3c2=O)cc1OC	MrgX1 agonist 130, RGS4 act -7.7 | MrgX1 ag confirm 322% | HEK293 Ca flux 0.32 | HEK293 Ca counter inactive | HEK293 Ca cntr2 132
COCC1COS(=O)(=O)NC1(C)C (stereo not given)	none
N/C(=N\N=C/c1ccc(F)cc1)N/N=C\c1ccc(F)cc1	MrgX1 agonist 66 | MrgX1 ag confirm 499% | HEK293 Ca flux inactive | HEK293 Ca counter inactive | HEK293 Ca cntr2 76
CS(=O)(=O)c1ccc(NC(=O)CCCc2nc3ccccc3c(=O)[nH]2)cc1	none
COc1nc(NCCc2ccc(OC)c(OC)c2)nc(OC)n1	none
COc1ccc(-n2c(O)c(/C=N/NS(=O)(=O)c3ccc(C)cc3)c3ccccc3c2=O)cc1OC	MrgX1 agonist 86, RGS4 act -7 | MrgX1 ag confirm 199% | HEK293 Ca flux inactive | HEK293 Ca counter inactive | HEK293 Ca cntr2 67
NC1=NC(c2ccccc2C(F)(F)F)N(c2ccc(F)c(Cl)c2)C(N)=N1 (stereo not given)	none
CCc1nnc(N/N=C/c2ccc(N3CCC(C)CC3)c([N+](=O)[O-])c2)n1N	none
CSc1nnc(C)c(/C=C/Nc2ccc(Cl)cc2)n1	MrgX1 agonist 45 | MrgX1 ag confirm 248% | HEK293 Ca flux 0.36 | HEK293 Ca counter inactive | HEK293 Ca cntr2 74
N#Cc1ccc(-c2cccnc2)nc1SCC(=O)c1ccccc1	MrgX1 agonist 30 | MrgX1 ag confirm 197% | HEK293 Ca flux inactive | HEK293 Ca counter inactive | HEK293 Ca cntr2 inactive
CCn1cc(C(=O)N(CCC(C)C)c2c(N)n(Cc3ccccc3)c(=O)[nH]c2=O)c(=O)c2ccc(C)nc21	none
CCCn1nc(NS(C)(=O)=O)c2cc3cccc(C)c3nc21	none
CCOC(=O)[C@@H]1[C@H]2COc3cc(OC)ccc3[C@@H]2N2C(=O)N(c3ccc(C)cc3)C(=O)[C@@]12C	none
O=C(NC1CCCCC1)C(c1ccc(F)cc1)N(Cc1ccccc1)C(=O)CN1C(=O)c2ccccc2S1(=O)=O (stereo not given)	none
O=c1c2c(-c3ccccc3)csc2ncn1/N=C/c1cccc([N+](=O)[O-])c1O	MrgX1 agonist 71 | MrgX1 ag confirm 315% | HEK293 Ca flux inactive | HEK293 Ca counter inactive | HEK293 Ca cntr2 76
CNC(=O)C1CC(=O)N(CCc2ccc(OC)cc2)C(=Nc2ccc(OC)cc2)S1 (stereo not given)	none
N=C(N)SCc1nc2ccccc2c(=O)n1-c1ccccc1Cl	MrgX1 agonist 27 | MrgX1 ag confirm 203% | HEK293 Ca flux inactive | HEK293 Ca counter inactive | HEK293 Ca cntr2 inactive
CCCCS(=O)(=O)/C=C\C1C2C=CC(C2)C1S(=O)(=O)CCCC (stereo not given)	none
COC(=O)Cc1nc(NC(=O)c2cccs2)sc1C	MrgX1 agonist 28 | MrgX1 ag confirm 149% | HEK293 Ca flux inactive | HEK293 Ca counter inactive | HEK293 Ca cntr2 inactive
